{"source": "ChEMBL document CHEMBL1137717", "about": "“Synthesis and in vitro antiproliferative activity of novel 1-benzhydrylpiperazine derivatives against human cancer cell lines” (Eur J Med Chem, 2009)", "key": {"HeLa": {"tested_on": "HeLa", "experiment": "Cytotoxicity against human HeLa cells assessed as cell survival at 100 uM after 24 hrs by MTT assay relative to control", "assay_type": "functional", "conditions": "read-out: Survival", "outline": "(§1)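 Cells grown in DMEM with 10% FCS (HT-29 in McCoy's with 10% FCS), seeded in 96-well plates, and grown 48 h before dosing. Exposed to 100 µM final compound (0.1% DMSO) for 24 h at 37 °C. MTT 1 mg/ml in medium was added for 4 h, formazan dissolved in DMSO, and A570 read. Survival is relative to the 0.1% DMSO control (100%); triplicate, mean ± SD.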"}, "HT-29": {"tested_on": "HT-29", "experiment": "Cytotoxicity against human HT-29 cells assessed as cell survival at 100 uM after 24 hrs by MTT assay relative to control", "assay_type": "functional", "conditions": "HT-29, 24 h, read-out: Survival", "outline": "as §1"}, "MCF7": {"tested_on": "MCF7", "experiment": "Cytotoxicity against human MCF7 cells assessed as cell survival at 100 uM after 24 hrs by MTT assay relative to control", "assay_type": "functional", "conditions": "MCF7, 24 h, read-out: Survival", "outline": "as §1"}, "[1]": {"experiment": "Cytotoxicity against human NF103 cells assessed as cell survival at 100 uM after 24 hrs by MTT assay relative to control", "assay_type": "cell-based", "conditions": "read-out: Survival", "outline": "as §1"}, "HepG2": {"tested_on": "HepG2", "experiment": "Cytotoxicity against human HepG2 cells assessed as cell survival at 100 uM after 24 hrs by MTT assay relative to control", "assay_type": "functional", "conditions": "HepG2, 24 h, read-out: Survival", "outline": "as §1"}}, "data": [{"smiles": "S=C(Nc1cccc(Cl)c1)N1CCN(C(c2ccccc2)c2ccccc2)CC1", "values": [{"measurement": "viability at 100 µM", "setting": "HeLa", "result": 69.8, "unit": "%"}, {"measurement": "viability at 100 µM", "setting": "HT-29", "result": 69.3, "unit": "%"}, {"measurement": "viability at 100 µM", "setting": "MCF7", "result": 73.6, "unit": "%"}, {"measurement": "viability at 24 h, 100 µM", "setting": "[1]", "result": 56.8, "unit": "%"}, {"measurement": "viability at 100 µM", "setting": "HepG2", "result": 69.5, "unit": "%"}]}, {"smiles": "O=S(=O)(c1ccc(Cl)cc1F)N1CCN(C(c2ccccc2)c2ccccc2)CC1", "values": [{"measurement": "viability at 100 µM", "setting": "HeLa", "result": 61.9, "unit": "%"}, {"measurement": "viability at 100 µM", "setting": "HT-29", "result": 76.3, "unit": "%"}, {"measurement": "viability at 100 µM", "setting": "MCF7", "result": 64, "unit": "%"}, {"measurement": "viability at 24 h, 100 µM", "setting": "[1]", "result": 61, "unit": "%"}, {"measurement": "viability at 100 µM", "setting": "HepG2", "result": 70.1, "unit": "%"}]}, {"smiles": "O=C(c1ccno1)N1CCN(C(c2ccccc2)c2ccccc2)CC1", "values": [{"measurement": "viability at 100 µM", "setting": "HeLa", "result": 46.8, "unit": "%"}, {"measurement": "viability at 100 µM", "setting": "HT-29", "result": 47.5, "unit": "%"}, {"measurement": "viability at 100 µM", "setting": "MCF7", "result": 44.2, "unit": "%"}, {"measurement": "viability at 24 h, 100 µM", "setting": "[1]", "result": 58.6, "unit": "%"}, {"measurement": "viability at 100 µM", "setting": "HepG2", "result": 46.1, "unit": "%"}]}, {"smiles": "Fc1ccc(NC(=S)N2CCN(C(c3ccccc3)c3ccccc3)CC2)cc1", "values": [{"measurement": "viability at 100 µM", "setting": "HeLa", "result": 48.4, "unit": "%"}, {"measurement": "viability at 100 µM", "setting": "HT-29", "result": 47.4, "unit": "%"}, {"measurement": "viability at 100 µM", "setting": "MCF7", "result": 43.9, "unit": "%"}, {"measurement": "viability at 24 h, 100 µM", "setting": "[1]", "result": 52.7, "unit": "%"}, {"measurement": "viability at 100 µM", "setting": "HepG2", "result": 45.4, "unit": "%"}]}, {"smiles": "COc1cccc(NC(=S)N2CCN(C(c3ccccc3)c3ccccc3)CC2)c1", "values": [{"measurement": "viability at 100 µM", "setting": "HeLa", "result": 72.8, "unit": "%"}, {"measurement": "viability at 100 µM", "setting": "HT-29", "result": 64.8, "unit": "%"}, {"measurement": "viability at 100 µM", "setting": "MCF7", "result": 58.7, "unit": "%"}, {"measurement": "viability at 24 h, 100 µM", "setting": "[1]", "result": 57.8, "unit": "%"}, {"measurement": "viability at 100 µM", "setting": "HepG2", "result": 64.5, "unit": "%"}]}, {"smiles": "O=S(=O)(c1ccccc1)N1CCN(C(c2ccccc2)c2ccccc2)CC1", "values": [{"measurement": "viability at 100 µM", "setting": "HeLa", "result": 61.9, "unit": "%"}, {"measurement": "viability at 100 µM", "setting": "HT-29", "result": 69.3, "unit": "%"}, {"measurement": "viability at 100 µM", "setting": "MCF7", "result": 68.1, "unit": "%"}, {"measurement": "viability at 24 h, 100 µM", "setting": "[1]", "result": 57.4, "unit": "%"}, {"measurement": "viability at 100 µM", "setting": "HepG2", "result": 66.2, "unit": "%"}]}, {"smiles": "S=C(Nc1ccc(Cl)cc1Cl)N1CCN(C(c2ccccc2)c2ccccc2)CC1", "values": [{"measurement": "viability at 100 µM", "setting": "HeLa", "result": 45.5, "unit": "%"}, {"measurement": "viability at 100 µM", "setting": "HT-29", "result": 68.2, "unit": "%"}, {"measurement": "viability at 100 µM", "setting": "MCF7", "result": 45.6, "unit": "%"}, {"measurement": "viability at 24 h, 100 µM", "setting": "[1]", "result": 53.5, "unit": "%"}, {"measurement": "viability at 100 µM", "setting": "HepG2", "result": 59.2, "unit": "%"}]}, {"smiles": "O=C(C1CC1)N1CCN(C(c2ccccc2)c2ccccc2)CC1", "values": [{"measurement": "viability at 100 µM", "setting": "HeLa", "result": 70.3, "unit": "%"}, {"measurement": "viability at 100 µM", "setting": "HT-29", "result": 72, "unit": "%"}, {"measurement": "viability at 100 µM", "setting": "MCF7", "result": 61, "unit": "%"}, {"measurement": "viability at 24 h, 100 µM", "setting": "[1]", "result": 55.1, "unit": "%"}, {"measurement": "viability at 100 µM", "setting": "HepG2", "result": 62.9, "unit": "%"}]}, {"smiles": "CC1(C)C2CCC1(CS(=O)(=O)N1CCN(C(c3ccccc3)c3ccccc3)CC1)C(=O)C2", "note": "(stereo not given)", "values": [{"measurement": "viability at 100 µM", "setting": "HeLa", "result": 65.2, "unit": "%"}, {"measurement": "viability at 100 µM", "setting": "HT-29", "result": 79.2, "unit": "%"}, {"measurement": "viability at 100 µM", "setting": "MCF7", "result": 61.7, "unit": "%"}, {"measurement": "viability at 24 h, 100 µM", "setting": "[1]", "result": 60.4, "unit": "%"}, {"measurement": "viability at 100 µM", "setting": "HepG2", "result": 72.6, "unit": "%"}]}, {"smiles": "COc1ccccc1NC(=S)N1CCN(C(c2ccccc2)c2ccccc2)CC1", "values": [{"measurement": "viability at 100 µM", "setting": "HeLa", "result": 56.8, "unit": "%"}, {"measurement": "viability at 100 µM", "setting": "HT-29", "result": 62.1, "unit": "%"}, {"measurement": "viability at 100 µM", "setting": "MCF7", "result": 54.5, "unit": "%"}, {"measurement": "viability at 24 h, 100 µM", "setting": "[1]", "result": 59.7, "unit": "%"}, {"measurement": "viability at 100 µM", "setting": "HepG2", "result": 61, "unit": "%"}]}, {"smiles": "S=C(Nc1ccccc1Cl)N1CCN(C(c2ccccc2)c2ccccc2)CC1", "values": [{"measurement": "viability at 100 µM", "setting": "HeLa", "result": 63.1, "unit": "%"}, {"measurement": "viability at 100 µM", "setting": "HT-29", "result": 70.8, "unit": "%"}, {"measurement": "viability at 100 µM", "setting": "MCF7", "result": 69.8, "unit": "%"}, {"measurement": "viability at 24 h, 100 µM", "setting": "[1]", "result": 59.1, "unit": "%"}, {"measurement": "viability at 100 µM", "setting": "HepG2", "result": 71.8, "unit": "%"}]}, {"smiles": "O=C(N1CCOCC1)N1CCN(C(c2ccccc2)c2ccccc2)CC1", "values": [{"measurement": "viability at 100 µM", "setting": "HeLa", "result": 53.9, "unit": "%"}, {"measurement": "viability at 100 µM", "setting": "HT-29", "result": 63.4, "unit": "%"}, {"measurement": "viability at 100 µM", "setting": "MCF7", "result": 68.7, "unit": "%"}, {"measurement": "viability at 24 h, 100 µM", "setting": "[1]", "result": 56.1, "unit": "%"}, {"measurement": "viability at 100 µM", "setting": "HepG2", "result": 61.9, "unit": "%"}]}, {"smiles": "O=S(=O)(CC(F)(F)F)N1CCN(C(c2ccccc2)c2ccccc2)CC1", "values": [{"measurement": "viability at 100 µM", "setting": "HeLa", "result": 47.7, "unit": "%"}, {"measurement": "viability at 100 µM", "setting": "HT-29", "result": 43.6, "unit": "%"}, {"measurement": "viability at 100 µM", "setting": "MCF7", "result": 41.1, "unit": "%"}, {"measurement": "viability at 24 h, 100 µM", "setting": "[1]", "result": 54.9, "unit": "%"}, {"measurement": "viability at 100 µM", "setting": "HepG2", "result": 47.8, "unit": "%"}]}, {"smiles": "O=C(N1CCCC1)N1CCN(C(c2ccccc2)c2ccccc2)CC1", "values": [{"measurement": "viability at 100 µM", "setting": "HeLa", "result": 64.2, "unit": "%"}, {"measurement": "viability at 100 µM", "setting": "HT-29", "result": 70.2, "unit": "%"}, {"measurement": "viability at 100 µM", "setting": "MCF7", "result": 71.4, "unit": "%"}, {"measurement": "viability at 24 h, 100 µM", "setting": "[1]", "result": 54, "unit": "%"}, {"measurement": "viability at 100 µM", "setting": "HepG2", "result": 66.2, "unit": "%"}]}, {"smiles": "S=C(Nc1ccc(Cl)cc1)N1CCN(C(c2ccccc2)c2ccccc2)CC1", "values": [{"measurement": "viability at 100 µM", "setting": "HeLa", "result": 73.9, "unit": "%"}, {"measurement": "viability at 100 µM", "setting": "HT-29", "result": 73.8, "unit": "%"}, {"measurement": "viability at 100 µM", "setting": "MCF7", "result": 66.9, "unit": "%"}, {"measurement": "viability at 24 h, 100 µM", "setting": "[1]", "result": 54.8, "unit": "%"}, {"measurement": "viability at 100 µM", "setting": "HepG2", "result": 66.2, "unit": "%"}]}, {"smiles": "COc1ccc(NC(=S)N2CCN(C(c3ccccc3)c3ccccc3)CC2)cc1", "values": [{"measurement": "viability at 100 µM", "setting": "HeLa", "result": 66, "unit": "%"}, {"measurement": "viability at 100 µM", "setting": "HT-29", "result": 55.6, "unit": "%"}, {"measurement": "viability at 100 µM", "setting": "MCF7", "result": 63.7, "unit": "%"}, {"measurement": "viability at 24 h, 100 µM", "setting": "[1]", "result": 55.9, "unit": "%"}, {"measurement": "viability at 100 µM", "setting": "HepG2", "result": 48.8, "unit": "%"}]}]}
